Data taken from paper PMC11701428 (RSC Advances, 2025).

Legend:
[1] = tested on: HepG2 cells; assay: MTT cytotoxicity assay against HepG2 cells; type: cell-based; details: read-out: IC50 ± SD HepG2, mean ± SD of three independent trials
In short: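 HepG2 cells (NCI Cairo) grown in RPMI-1640 with L-glutamine, 10% FBS and 1% penicillin–streptomycin at 37 °C, 5% CO2. Plated in triplicate at 5 × 10^4 cells; next day treated at 0.01, 0.1, 1, 10 and 100 μM. Viability measured by MTT relative to control, IC50 computed. Mean ± SD of three independent trials.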

[2] = tested on: HepG2 cells; assay: Annexin V/PI staining flow cytometry; type: cell-based; details: HepG2, treated at IC50 for 48 h
[3] = tested on: HepG2 cells; assay: Cell cycle analysis by flow cytometry in HepG2 cells; type: cell-based; details: HepG2, treated at IC50 for 48 h
In short: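 Flow cytometric cell-phase distribution of HepG2 cells. Cells were left untreated or given test compound at its IC50 for 48 h. Data are mean ± SD of three independent runs.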

[4] = molecular target: PARP-1 (Homo sapiens, UniProt P09874); assay: PARP-1 enzyme inhibition; type: biochemical; details: for percentage of inhibition of PARP-1: concentration not given
Chain of PARP-1 (P09874 whole entry): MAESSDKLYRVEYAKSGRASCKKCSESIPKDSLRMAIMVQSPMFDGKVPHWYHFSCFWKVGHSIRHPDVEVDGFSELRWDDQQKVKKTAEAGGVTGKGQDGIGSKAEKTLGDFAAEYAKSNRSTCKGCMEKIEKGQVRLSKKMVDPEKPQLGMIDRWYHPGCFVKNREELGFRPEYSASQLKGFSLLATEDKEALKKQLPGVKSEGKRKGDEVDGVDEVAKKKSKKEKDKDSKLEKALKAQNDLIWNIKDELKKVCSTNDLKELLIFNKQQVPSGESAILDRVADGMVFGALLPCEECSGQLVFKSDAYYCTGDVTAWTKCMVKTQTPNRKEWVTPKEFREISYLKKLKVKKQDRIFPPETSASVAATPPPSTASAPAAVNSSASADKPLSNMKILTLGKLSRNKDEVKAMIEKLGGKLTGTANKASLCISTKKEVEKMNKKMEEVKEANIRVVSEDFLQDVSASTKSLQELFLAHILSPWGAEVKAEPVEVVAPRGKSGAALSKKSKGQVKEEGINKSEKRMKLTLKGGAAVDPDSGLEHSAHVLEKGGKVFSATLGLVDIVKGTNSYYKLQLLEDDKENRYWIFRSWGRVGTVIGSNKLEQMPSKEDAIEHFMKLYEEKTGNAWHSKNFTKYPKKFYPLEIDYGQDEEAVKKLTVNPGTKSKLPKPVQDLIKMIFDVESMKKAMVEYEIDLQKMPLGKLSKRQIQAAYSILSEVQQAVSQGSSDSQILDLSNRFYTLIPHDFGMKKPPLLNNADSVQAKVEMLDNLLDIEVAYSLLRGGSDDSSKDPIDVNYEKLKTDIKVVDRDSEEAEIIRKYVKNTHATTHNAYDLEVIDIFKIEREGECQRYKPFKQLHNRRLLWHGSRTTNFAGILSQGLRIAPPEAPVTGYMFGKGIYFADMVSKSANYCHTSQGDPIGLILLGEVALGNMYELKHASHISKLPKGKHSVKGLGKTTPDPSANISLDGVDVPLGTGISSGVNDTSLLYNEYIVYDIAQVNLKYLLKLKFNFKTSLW

[5] = tested on: apoptosis-related genes (P53, Bax, caspases 3, 8, 9, BCL-2) in HepG2 cells; assay: RT-PCR gene expression of apoptosis-related genes in HepG2 cells; type: cell-based; details: HepG2, IC50, 48 h, normalized to β-actin
[6] = molecular target: EGFR (Homo sapiens, UniProt P00533); assay: EGFR-TK enzyme inhibition; type: biochemical; details: for percentage of inhibition of EGFR: concentration not given
Chain of EGFR (P00533 25-1210): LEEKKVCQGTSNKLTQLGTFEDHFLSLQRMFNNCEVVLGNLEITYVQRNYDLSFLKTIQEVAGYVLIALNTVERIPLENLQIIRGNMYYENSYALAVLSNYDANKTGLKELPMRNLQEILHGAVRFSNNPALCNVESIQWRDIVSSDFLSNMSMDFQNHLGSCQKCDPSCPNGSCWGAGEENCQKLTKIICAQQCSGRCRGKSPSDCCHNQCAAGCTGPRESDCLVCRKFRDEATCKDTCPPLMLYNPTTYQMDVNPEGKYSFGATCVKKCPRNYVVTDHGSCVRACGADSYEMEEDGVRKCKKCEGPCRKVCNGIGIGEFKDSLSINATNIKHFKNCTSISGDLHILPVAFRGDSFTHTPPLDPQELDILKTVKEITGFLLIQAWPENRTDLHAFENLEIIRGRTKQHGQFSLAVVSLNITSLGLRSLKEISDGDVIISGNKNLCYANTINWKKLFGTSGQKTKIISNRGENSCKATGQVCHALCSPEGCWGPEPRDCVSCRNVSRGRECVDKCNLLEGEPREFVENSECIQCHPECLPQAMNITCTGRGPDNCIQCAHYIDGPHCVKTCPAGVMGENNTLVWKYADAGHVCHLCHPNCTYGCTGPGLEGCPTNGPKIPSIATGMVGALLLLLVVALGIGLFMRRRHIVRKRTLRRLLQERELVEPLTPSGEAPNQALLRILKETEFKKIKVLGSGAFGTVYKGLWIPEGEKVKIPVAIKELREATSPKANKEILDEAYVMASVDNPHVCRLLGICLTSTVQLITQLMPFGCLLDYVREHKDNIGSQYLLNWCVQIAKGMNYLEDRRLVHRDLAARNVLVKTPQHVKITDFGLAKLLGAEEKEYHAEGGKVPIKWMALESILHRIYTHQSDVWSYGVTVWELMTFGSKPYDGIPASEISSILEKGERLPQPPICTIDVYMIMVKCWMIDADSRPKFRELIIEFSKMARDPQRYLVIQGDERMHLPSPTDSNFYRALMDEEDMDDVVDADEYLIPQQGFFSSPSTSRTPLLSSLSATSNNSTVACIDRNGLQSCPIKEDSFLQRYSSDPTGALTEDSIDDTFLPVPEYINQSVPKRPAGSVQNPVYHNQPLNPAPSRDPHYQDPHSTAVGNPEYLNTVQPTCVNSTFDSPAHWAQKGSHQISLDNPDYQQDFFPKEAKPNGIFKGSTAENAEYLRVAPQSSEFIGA

SMILES	IC50 [1] [nM]	IC50 [4] [nM]	percentage of inhibition of PARP-1 [4] [%]	IC50 [6] [nM]	percentage of inhibition of EGFR [6] [%]	other results
Cc1c(C(=O)/C=C/c2cc3ccccc3s2)nnn1-c1c(Cl)cc(Cl)cc1Cl [1b, (E)-3-(Benzo[b]thiophen-2-yl)-1-(5-methyl-1-(2,4,6-trichlorophenyl)-1H-1,2,3-triazol-4-yl)prop-2-en-1-one]	8500 ± 400	–	–	–	–	–
Cc1c(C(=O)[C@H]2[C@H](c3cc4ccccc4o3)C3CCCN3[C@]23C(=O)Nc2cc(Cl)ccc23)nnn1-c1c(Cl)cc(Cl)cc1Cl (stereo partly drawn) [4a, (1′S,2′S,3R)-1′-(Benzofuran-2-yl)-6-chloro-2′-(5-methyl-1-(2,4,6-trichlorophenyl)-1H-1,2,3-triazole-4-carbonyl)-1′,2′,5′,6′,7′,7a′-hexahydrospiro[indoline-3,3′-pyrrolizin]-2-one]	–	2.01 ± 0.1	95.2	74.6 ± 1.8	94.1	early apoptosis cell population [2]: 12.1%; induction of apoptosis versus untreated control [2]: 6.62 fold; late apoptosis cell population [2]: 0.95%; cells in necrosis ([2]; untreated 0.61%): 0.58%; cell population in total apoptosis ([2]; untreated 1.97%): 13.05%; cell population in S-phase ([3]; control 30%): 33%; cell population in G2/M-phase ([3]; control 34%): 42%; Bax gene expression fold change ([5]; 2^−ΔΔCT): 4.6 fold; P53 gene expression fold change ([5]; 2^−ΔΔCT): 9.3 fold; caspase 3 gene expression fold change ([5]; 2^−ΔΔCT): 5.6 fold; caspase 8 gene expression fold change ([5]; 2^−ΔΔCT): 3.5 fold; caspase 9 gene expression fold change ([5]; 2^−ΔΔCT): 8.6 fold; BCL-2 gene expression (fold, decrease) ([5]; anti-apoptotic gene, decreased): 0.37 fold
Cc1c(C(=O)[C@H]2[C@H](c3cc4ccccc4s3)C3CCCN3[C@]23C(=O)Nc2cc(Cl)ccc23)nnn1-c1c(Cl)cc(Cl)cc1Cl (stereo partly drawn) [4b, (1′S,2′S,3R)-1′-(Benzo[b]thiophen-2-yl)-6-chloro-2′-(5-methyl-1-(2,4,6-trichlorophenyl)-1H-1,2,3-triazole-4-carbonyl)-1′,2′,5′,6′,7′,7a′-hexahydrospiro[indoline-3,3′-pyrrolizin]-2-one]	–	3.6 ± 0.3	81.2	85.3 ± 2.9	90.1	–
Cc1c(C(=O)[C@H]2[C@H](c3cc4ccccc4s3)C3CCCN3[C@]23C(=O)Nc2ccc(F)cc23)nnn1-c1c(Cl)cc(Cl)cc1Cl (stereo partly drawn) [4f, (1′S,2′S,3R)-1′-(Benzo[b]thiophen-2-yl)-5-fluoro-2′-(5-methyl-1-(2,4,6-trichlorophenyl)-1H-1,2,3-triazole-4-carbonyl)-1′,2′,5′,6′,7′,7a′-hexahydrospiro[indoline-3,3′-pyrrolizin]-2-one]	–	18.4 ± 1	86.6	116 ± 3.1	84.3	–
Cc1c(C(=O)[C@H]2[C@H](c3cc4ccccc4o3)C3CCCN3[C@]23C(=O)Nc2ccc(F)cc23)nnn1-c1c(Cl)cc(Cl)cc1Cl (stereo partly drawn) [4g, (1′S,2′S,3R)-1′-(Benzofuran-2-yl)-5-fluoro-2′-(5-methyl-1-(2,4,6-trichlorophenyl)-1H-1,2,3-triazole-4-carbonyl)-1′,2′,5′,6′,7′,7a′-hexahydrospiro[indoline-3,3′-pyrrolizin]-2-one]	8900 ± 300	–	–	–	–	–
